According to ChEMBL document CHEMBL5346944, “Development of a 2,4-Diaminothiazole Series for the Treatment of Human African Trypanosomiasis Highlights the Importance of Static-Cidal Screening of Analogues” (J Med Chem, 2023):
The source made the active and inactive calls. The rule behind the calls is not given here.

How the values were obtained:
[1] = Fraction unbound in NMRI mouse; assay type: ADME
[2] = Cmax in HRN mouse at 10 mg/kg, ip by UPLC-MS/MS analysis; assay type: ADME, organism-based; design: dose 10 mg/kg, route ip; settings: in vivo
How it was run: (§1)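 Female NMRI or HRN mice (n = 3) given a single IP dose of 10 mg kg-1 free base in 5% DMSO/40% PEG400/55% water or 15% solutol/85% water, 10 mL kg-1. Blood sampled at 5, 15, 30 min and 1, 2, 4, 6, 8 h, diluted with two volumes of water, assayed by UPLC-MS/MS. PK parameters derived from the mean blood concentration–time curve.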

[3] = Tmax in NMRI mouse at 10 mg/kg, ip by UPLC-MS/MS analysis; assay type: ADME, organism-based; settings: in vivo; how it was run: as §1
[4] = test system: Trypanosoma brucei; test: Antiparasitic activity against bloodstream-form Trypanosoma brucei in presence of 5% Co2 incubated for 69 hrs followed by resazurin addition further incubated for 4 hrs; assay type: functional, organism-based
[5] = Antiproliferative activity against human MRC5 cells in presence of 5% Co2 incubated for 69 hrs followed by resazurin addition further incubated for 4 hrs; assay type: toxicity, cell-based
[6] = test system: Trypanosoma brucei brucei; test: Antiparasitic activity against Trypanosoma brucei brucei S427 injected in NMRI mouse assessed as cure by measuring reduction in parasitemia at 10 mg/kg, ip twice daily for 4 days measured upto 30 days by stage I efficacy study; assay type: functional, organism-based; settings: time 4.0 day
How it was run: (§2)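 Female NMRI mice (3–5 per group) infected IP with 1 × 10^4 bloodstream T. b. brucei S427 from cryopreserved stabilate diluted in Hanks' balanced salt solution with glucose. Dosed IP twice daily, days 3–6, in 5% DMSO/40% PEG400/55% water, 10 mL kg-1, prepared fresh daily. Parasitemia followed to day 30; untreated control group of three mice.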

[7] = Permeability across blood brain barrier in NMRI mouse stage 2 CNS model; assay type: ADME; settings: read-out: BBR
How it was run: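 Female NMRI mice (n = 3) received a 10 mg kg-1 IV bolus in 15% solutol. At 30 min, under terminal isoflurane anesthesia, blood was taken by cardiac puncture and the brain removed. Both were quantified by UPLC-MS/MS; brain (ng g-1) divided by blood (ng mL-1) per mouse gives the brain:blood ratio.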

[8] = AUC in NMRI mouse at 10 mg/kg, po by UPLC-MS/MS analysis; assay type: ADME, organism-based; design: dose 10 mg/kg, route po; settings: in vivo
How it was run: (§3)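 Oral gavage at 10 mg kg-1 free base in 10% DMSO/40% PEG400/50% water, 5 mL kg-1, to female NMRI mice (n = 3) or Sprague-Dawley rats. Blood drawn at 5, 15, 30 min and 1, 2, 4, 6, 8 h, mixed with two volumes of water, measured by UPLC-MS/MS. Parameters taken from the mean blood concentration–time curve.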

[9] = test system: Trypanosoma brucei; test: Antiparasitic activity against bloodstream-stage Trypanosoma brucei measured after 73 hrs by resazurin assay; assay type: functional, organism-based
[10] = Metabolic stability in CD1 mouse liver microsomes assessed as intrinsic clearance by UPLC-MS/MS analysis; assay type: ADME
How it was run: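 Compound at 0.5 μM incubated with female CD1 mouse liver microsomes (0.5 mg mL-1, 50 mM potassium phosphate pH 7.4). Reaction started with excess NADPH. Aliquots taken at 0, 3, 6, 9, 15, 30 min and quenched in acetonitrile with internal standard, then analysed by UPLC-MS/MS.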

[11] = Tmax in NMRI mouse at 10 mg/kg, po by UPLC-MS/MS analysis; assay type: ADME, organism-based; settings: in vivo; how it was run: as §3
[12] = test system: Trypanosoma brucei; test: Antiparasitic activity against bloodstream-form Trypanosoma brucei assessed as cidal in presence of 5% Co2 at > 5.6 uM incubated for 24 hrs by static-cidal assay; assay type: functional, organism-based
[13] = Tmax in HRN mouse at 10 mg/kg, ip by UPLC-MS/MS analysis; assay type: ADME, organism-based; settings: in vivo; how it was run: as §1
[14] = Drug metabolism in mouse liver microsomes assessed as retention time of 4-hydroxycyclohexyl metabolite at 0.5 to 5 uM for 60 mins by LC-MS analysis; assay type: ADME, Microsome; settings: 1 h, dose 0.5-5 µM
How it was run: (§4)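 Mouse liver microsomes incubated with compound at 0.5 and 5 μM for 60 min. Oxidized metabolites (m/z 354) detected and their retention times recorded by LC–MS.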

[15] = AUC in NMRI mouse at 10 mg/kg, […] by UPLC-MS/MS analysis; assay type: ADME, organism-based; design: dose 10 mg/kg; settings: in vivo; how it was run: as §1
[16] = Fraction unbound in NMRI mouse brain stage 2 CNS model; assay type: ADME
[17] = Cmax in NMRI mouse at 10 mg/kg, po by UPLC-MS/MS analysis; assay type: ADME, organism-based; design: dose 10 mg/kg, route po; settings: in vivo; how it was run: as §3
[18] = Drug metabolism in mouse liver microsomes assessed as retention time of 3-hydroxycyclohexyl metabolite at 0.5 to 5 uM for 60 mins by LC-MS analysis; assay type: ADME, Microsome; settings: 1 h, dose 0.5-5 µM; how it was run: as §4
[19] = test system: Trypanosoma brucei; test: Antiparasitic activity against bloodstream-form Trypanosoma brucei assessed as static in presence of 5% Co2 at < 5.6 uM incubated for 24 hrs by static-cidal assay; assay type: functional, organism-based
[20] = Toxicity in mouse assessed as tolerability at 20 mg/kg, ip; assay type: organism-based; settings: in vivo
[21] = Cmax in NMRI mouse at 10 mg/kg, ip by UPLC-MS/MS analysis; assay type: ADME, organism-based; design: dose 10 mg/kg, route ip; settings: in vivo; how it was run: as §1
[22] = Selectivity index, ratio of EC50 for human MRC-5 cells to EC50 for bloodstream-form Trypanosoma brucei; assay type: toxicity; settings: read-out: Selectivity Index
[23] = test system: Trypanosoma brucei brucei; test: Antiparasitic activity against Trypanosoma brucei brucei S427 injected in NMRI mouse assessed as cure by measuring reduction in parasitemia at 10 mg/kg, ip twice daily for 4 days by stage I efficacy study; assay type: functional; design: scale not given: the % may be the effect or the level left; settings: time 4 day; how it was run: as §2
[24] = AUC in HRN mouse at 10 mg/kg, […] by UPLC-MS/MS analysis; assay type: ADME, organism-based; design: dose 10 mg/kg; settings: in vivo; how it was run: as §1

Nc1nc(NC2CCCCC2)sc1C(=O)c1c(F)cccc1F
fraction unbound [1]: 0.0063
Cmax [2]: 3800 ng/mL
Tmax [3]: 15 min
EC50 [4]: 110 nM
EC50 at 69 h [5]: 1200 nM
Activity [6]: Active
Kp [7]: 3.3
AUC [8]: 5.7 µg·h/mL
EC50 [9]: 110 nM
CLH [10]: 15 mL/min/g
Tmax [11]: 30 min
Activity [12]: Active
Tmax [13]: 30 min
Retention_time [14]: 3.43 min
AUC [15]: 66 µg·h/mL
fraction unbound [16]: 0.006
Cmax [17]: 33 ng/mL
Retention_time [18]: 3.86 min
Activity [19]: Active
Activity [20]: Toxic
Cmax [21]: 830 ng/mL
selectivity ratio [22]: 11
Activity [23]: 100%
AUC [24]: 1000 µg·h/mL
